Reference: ChEMBL document CHEMBL4834423, “Discovery of AG-270, a First-in-Class Oral MAT2A Inhibitor for the Treatment of Tumors with Homozygous MTAP Deletion” (J Med Chem, 2021)

How the values were obtained:
[1] = Oral bioavailability in monkey at 5 mg/kg; assay type: ADME, organism-based, Macaca mulatta; conditions: rhesus monkey, in vivo
KP-4 [2] = experiment: Anticancer activity in MTAP-null human KP-4 cells xenografted mouse model assessed as tumor growth inhibition at 200 mg/kg, po qd treated for 38 days relative to control; assay type: functional; conditions: KP-4, po, 912 h, time 38 day, read-out: TGI
Outline: (§1)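 Subcutaneous KP4 MTAP-null xenograft mice, 12 per arm (60 animals), dosed orally once daily on days 24−38 at 10−200 mg/kg. Tumor SAM levels and plasma compound exposure were monitored; plasma sampled up to 24 h after the last dose. Mean tumor volume and body weight change were tracked; error bars are SEM.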

Cytochrome P450 2C9 [3] = target: T1, Cytochrome P450 2C9 (Homo sapiens, UniProt P11712); experiment: Inhibition of CYP2C9 (unknown origin) assessed as inactivation relative to control; assay type: ADME
T1 sequence (P11712 whole entry): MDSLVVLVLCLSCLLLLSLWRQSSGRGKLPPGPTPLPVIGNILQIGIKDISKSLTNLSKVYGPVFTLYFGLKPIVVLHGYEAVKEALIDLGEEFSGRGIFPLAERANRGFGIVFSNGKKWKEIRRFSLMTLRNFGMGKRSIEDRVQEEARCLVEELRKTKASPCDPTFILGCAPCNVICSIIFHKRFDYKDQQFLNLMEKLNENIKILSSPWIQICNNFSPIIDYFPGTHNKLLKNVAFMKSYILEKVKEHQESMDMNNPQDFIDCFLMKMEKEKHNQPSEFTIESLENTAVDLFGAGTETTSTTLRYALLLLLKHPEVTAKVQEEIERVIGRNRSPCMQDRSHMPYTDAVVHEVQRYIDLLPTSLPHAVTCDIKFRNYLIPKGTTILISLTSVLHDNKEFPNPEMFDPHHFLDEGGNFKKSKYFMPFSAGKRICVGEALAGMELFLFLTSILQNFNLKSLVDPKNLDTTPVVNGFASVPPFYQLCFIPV

Cytochrome P450 2C9 [4] = target: T1, Cytochrome P450 2C9; experiment: Inhibition of CYP2C9 (unknown origin); assay type: ADME
[5] = Oral bioavailability in rat at 5 mg/kg; assay type: ADME, organism-based; conditions: in vivo
[6] = target: T2, Solute carrier organic anion transporter family member 1B1 (Homo sapiens, UniProt Q9Y6L6); experiment: Inhibition of OATP1B1 (unknown origin); assay type: ADME
T2 sequence (Q9Y6L6 whole entry): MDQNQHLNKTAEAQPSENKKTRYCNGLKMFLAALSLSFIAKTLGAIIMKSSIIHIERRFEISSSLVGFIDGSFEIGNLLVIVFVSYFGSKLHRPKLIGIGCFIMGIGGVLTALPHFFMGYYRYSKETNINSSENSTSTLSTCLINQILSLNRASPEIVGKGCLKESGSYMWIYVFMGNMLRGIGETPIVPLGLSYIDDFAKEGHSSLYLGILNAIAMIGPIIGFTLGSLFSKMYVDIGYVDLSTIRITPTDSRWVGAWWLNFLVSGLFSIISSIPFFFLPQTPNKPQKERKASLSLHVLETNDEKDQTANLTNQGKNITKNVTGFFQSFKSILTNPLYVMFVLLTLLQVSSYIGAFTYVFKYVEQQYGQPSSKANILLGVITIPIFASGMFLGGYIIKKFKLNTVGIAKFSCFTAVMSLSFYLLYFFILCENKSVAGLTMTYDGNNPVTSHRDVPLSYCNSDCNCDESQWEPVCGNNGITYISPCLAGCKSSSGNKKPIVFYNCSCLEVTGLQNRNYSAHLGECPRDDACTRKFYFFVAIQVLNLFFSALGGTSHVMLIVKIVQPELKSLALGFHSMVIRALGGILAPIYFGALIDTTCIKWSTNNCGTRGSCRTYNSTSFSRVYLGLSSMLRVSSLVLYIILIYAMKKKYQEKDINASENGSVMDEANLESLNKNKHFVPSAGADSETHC

KP-4 [7] = experiment: Anticancer activity in MTAP-null human KP-4 cells xenografted mouse model assessed as tumor growth inhibition at 100 mg/kg, po qd treated for 38 days relative to control; assay type: functional; conditions: KP-4, po, 912 h, time 38 day, read-out: TGI; outline: as §1
[8] = Protein binding in mouse plasma assessed as unbound fraction; assay type: ADME, cell-free
KP-4 [9] = experiment: Anticancer activity in MTAP-null human KP-4 cells xenografted mouse model assessed as inhibition of SAM production at 100 mg/kg, po qd treated for 38 days relative to control; assay type: functional; conditions: KP-4, po, 912 h, time 38 day; outline: as §1
KP-4 [10] = experiment: Anticancer activity in MTAP-null human KP-4 cells xenografted mouse model assessed as inhibition of SAM production at 200 mg/kg, po qd treated for 38 days relative to control; assay type: functional; conditions: KP-4, po, 912 h, time 38 day; outline: as §1
[11] = Solubility of compound at pH 2; assay type: physicochemical; conditions: buffer
HCT-116 = experiment: Anticancer activity in MTAP-null human HCT116 cells xenografted mouse model assessed as tumor growth inhibition at 10 mg/kg, po qd treated for 38 days relative to control; assay type: functional; conditions: HCT-116, po, 912 h, time 38 day, read-out: TGI
Cytochrome P450 2C19 [12] = target: T3, Cytochrome P450 2C19 (Homo sapiens, UniProt P33261); experiment: Inhibition of CYP2C19 (unknown origin); assay type: ADME
T3 sequence (P33261 whole entry): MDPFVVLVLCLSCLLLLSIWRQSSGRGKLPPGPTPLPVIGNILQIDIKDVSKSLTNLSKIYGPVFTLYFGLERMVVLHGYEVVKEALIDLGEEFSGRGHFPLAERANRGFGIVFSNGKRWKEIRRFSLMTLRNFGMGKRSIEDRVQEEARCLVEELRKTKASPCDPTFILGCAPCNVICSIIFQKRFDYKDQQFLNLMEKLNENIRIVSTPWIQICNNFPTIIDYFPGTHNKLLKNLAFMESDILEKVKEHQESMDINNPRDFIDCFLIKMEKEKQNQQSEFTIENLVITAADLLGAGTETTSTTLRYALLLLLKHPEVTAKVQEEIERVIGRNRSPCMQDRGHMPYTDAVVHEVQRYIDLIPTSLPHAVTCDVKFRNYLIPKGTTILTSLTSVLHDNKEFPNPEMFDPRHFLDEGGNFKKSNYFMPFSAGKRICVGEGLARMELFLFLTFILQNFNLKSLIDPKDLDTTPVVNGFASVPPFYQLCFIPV

[13] = Solubility of compound at pH 7.4; assay type: physicochemical; conditions: buffer
[14] = target: S-adenosylmethionine synthase isoform type-2 (Homo sapiens, UniProt P31153); experiment: Inhibition of recombinant human MAT2A expressed in baculovirus infected Sf9 cells assessed as S-adenosyl methionine production using L-methionine as substrate incubated for 60 mins followed by substrate addition and measured after 60 mins relative to control; design: concentration or dose not given beside the values
Chain of S-adenosylmethionine synthase isoform type-2 (P31153 whole entry, looked up, canonical isoform): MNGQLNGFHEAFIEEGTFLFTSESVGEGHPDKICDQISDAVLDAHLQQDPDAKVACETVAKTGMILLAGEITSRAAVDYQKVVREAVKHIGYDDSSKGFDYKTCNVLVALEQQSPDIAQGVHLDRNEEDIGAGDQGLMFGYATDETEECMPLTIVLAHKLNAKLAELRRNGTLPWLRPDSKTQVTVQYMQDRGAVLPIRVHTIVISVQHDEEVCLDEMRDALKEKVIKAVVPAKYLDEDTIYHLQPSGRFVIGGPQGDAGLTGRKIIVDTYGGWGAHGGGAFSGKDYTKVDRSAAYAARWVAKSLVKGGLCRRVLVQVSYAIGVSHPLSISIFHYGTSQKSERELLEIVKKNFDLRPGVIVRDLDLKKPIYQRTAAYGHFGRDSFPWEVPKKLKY

Cytochrome P450 2B6 = target: T4, Cytochrome P450 2B6 (Homo sapiens, UniProt P20813); experiment: Inhibition of CYP2B6 (unknown origin) assessed as inactivation relative to control; assay type: ADME
T4 sequence (P20813 whole entry): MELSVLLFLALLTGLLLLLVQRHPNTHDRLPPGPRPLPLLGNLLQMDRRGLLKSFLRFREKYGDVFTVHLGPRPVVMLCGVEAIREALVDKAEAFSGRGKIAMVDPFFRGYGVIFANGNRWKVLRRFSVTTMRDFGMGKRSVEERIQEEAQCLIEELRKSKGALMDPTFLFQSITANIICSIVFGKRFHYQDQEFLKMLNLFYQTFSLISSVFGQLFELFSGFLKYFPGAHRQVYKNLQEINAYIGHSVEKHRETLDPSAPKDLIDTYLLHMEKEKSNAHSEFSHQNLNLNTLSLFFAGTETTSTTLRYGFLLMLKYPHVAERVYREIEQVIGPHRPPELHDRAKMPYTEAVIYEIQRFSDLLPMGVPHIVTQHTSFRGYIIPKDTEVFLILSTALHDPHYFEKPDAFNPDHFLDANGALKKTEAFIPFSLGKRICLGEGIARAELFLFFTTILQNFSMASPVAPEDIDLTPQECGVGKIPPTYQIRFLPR

Cytochrome P450 2D6 = Cytochrome P450 2D6 (Homo sapiens, UniProt P10635); experiment: Inhibition of CYP2D6 (unknown origin); assay type: ADME
Chain of Cytochrome P450 2D6 (P10635 whole entry): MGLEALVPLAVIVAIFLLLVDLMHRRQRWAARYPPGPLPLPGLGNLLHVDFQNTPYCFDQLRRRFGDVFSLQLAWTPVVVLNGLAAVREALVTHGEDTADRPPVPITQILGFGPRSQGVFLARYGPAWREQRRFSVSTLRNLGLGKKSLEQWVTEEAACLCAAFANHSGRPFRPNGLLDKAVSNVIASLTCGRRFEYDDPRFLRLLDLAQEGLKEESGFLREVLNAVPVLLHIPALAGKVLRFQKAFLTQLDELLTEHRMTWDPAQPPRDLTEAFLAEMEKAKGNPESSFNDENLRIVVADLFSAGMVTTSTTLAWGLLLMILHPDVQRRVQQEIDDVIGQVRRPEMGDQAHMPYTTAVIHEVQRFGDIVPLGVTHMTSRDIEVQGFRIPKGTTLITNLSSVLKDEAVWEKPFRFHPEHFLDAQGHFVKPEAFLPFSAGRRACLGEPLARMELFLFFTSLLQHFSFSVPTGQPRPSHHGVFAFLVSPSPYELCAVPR

Cytochrome P450 2C19 [15] = target: T3, Cytochrome P450 2C19; experiment: Inhibition of CYP2C19 (unknown origin) assessed as inactivation relative to control; assay type: ADME
KP-4 [16] = experiment: Anticancer activity in MTAP-null human KP-4 cells xenografted mouse model assessed as inhibition of SAM production at 10 mg/kg, po qd treated for 38 days relative to control; assay type: functional; conditions: KP-4, po, 912 h, time 38 day; outline: as §1
KP-4 [17] = experiment: Anticancer activity in MTAP-null human KP-4 cells xenografted mouse model assessed as tumor growth inhibition at 30 mg/kg, po qd treated for 38 days relative to control; assay type: functional; conditions: KP-4, po, 912 h, time 38 day, read-out: TGI; outline: as §1
[18] = Toxicity in MTAP-null human KP-4 cells xenografted mouse model assessed as body weight change at 10 to 200 mg/kg, po qd treated for 38 days; assay type: organism-based; conditions: in vivo, 912 h, dose 10-200 mg/kg, time 38 day; outline: as §1
[19] = Protein binding in dog plasma assessed as unbound fraction; assay type: ADME, cell-free, Canis lupus familiaris
[20] = Protein binding in human plasma assessed as unbound fraction; assay type: ADME, cell-free

bioavailability [1]: 31%
INH (Cytochrome P450 2C9 [3]): > 50 µM
IC50 (Cytochrome P450 2C9 [4]): > 10 µM
bioavailability [5]: 92%
IC50 [6]: 2100 nM
fraction unbound [8]: 0.0028
solubility [11]: < 0.5 µM
IC50 (Cytochrome P450 2C19 [12]): > 10 µM
solubility [13]: < 0.1 µM
inhibition [14]: 91%
INH (Cytochrome P450 2B6): > 3.6 µM
IC50 (Cytochrome P450 2D6): > 10 µM
INH (Cytochrome P450 2C19 [15]): > 50 µM
fraction unbound [19]: 0.028
fraction unbound [20]: 0.015
Structure (SMILES): COc1ccc(-c2c(Nc3ccccn3)[nH]c3c(C4=CCCCC4)c(-c4ccccc4)nn3c2=O)cc1
inhibition in vivo at 200 mg/kg (KP-4 [2]): 67%
inhibition in vivo at 100 mg/kg (KP-4 [7]): 66%
inhibition in vivo at 100 mg/kg (KP-4 [9]): 63.5%
inhibition in vivo at 200 mg/kg (KP-4 [10]): 81.1%
inhibition in vivo at 10 mg/kg (HCT-116): 75%
inhibition in vivo at 10 mg/kg (KP-4 [16]): 33.4%
inhibition in vivo at 30 mg/kg (KP-4 [17]): 48%
Activity [18]: Non-Toxic
